# Source: PubChem (several laboratories)
# A selection: hits, their analogues and other compounds. The true share with any hit is near 0.89%.
# Arrestin-AP2 inh = inhibitors of beta-arrestin/AP2 binding, primary screen, biochemical, GPCR trafficking, flow cytometry. beta-arrestin 1 C-terminal peptide binding to AP2 beta2-adaptin appendage (human). FITC-arrestin peptide / GST-AP2 beads; AP2 beta2 appendage carries R879A mutation. inhibition, % at 10 µM. 340,000 tested, 0.31% active. AID 504490, 2011;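 active means inhibition above a set limit, near 3 SD of compounds lacking own fluorescence, cut at about 54% in these data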;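 further: plate controls were DMSO wells for no effect and 5 µM unlabelled arrestin peptide for full effect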
#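 Test system: GST-tagged AP2 beta2-adaptin appendage (R879A) on 4 µm glutathione beads; also added: fluorescein-tagged arrestin peptide at 50 nM final; timing: 12 min plus 1 h, RT; signal: flow cytometry, FL1 (488/535 nm); read-out: percent drop in bead-associated FITC signal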
# Xi reactivation = activators of inactive X chromosome reactivation, primary screen, imaging, XiGFP fibroblasts, GFP high-content imaging, set 2. 360,000 tested, 0.055% active. activation, % at 7.58 µM. XiGFP mouse fibroblasts, % GFP-positive cells imaging, 3 d; cells co-treated with 5-aza-dC sensitizer; scaled so ellipticine positive control = 100%;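 active means mean normalized replicate activation at least 10% and every replicate at or above 10%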;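 further: 0% = median of on-plate neutral control wells and 100% = ellipticine 6 µM median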
#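 Material: XiGFP fibroblasts, SV40-immortalized; Buffer or medium: DMEM containing 5-aza-dC; Compound dosing: single point; Times: 3 days compound exposure.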
# MIN6 prolif-1 = inducers of MIN6 beta-cell proliferation, primary screen, ATP luminescence, uHTS; MIN6 cells proliferation, ATPlite luminescence, 48 h; cells starved in 0.2% serum; 100% = growth in 10% serum; proliferation, % at 10 µM; 330,000 tested, 0.29% active; AID 2380, 2010;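 active means compounds whose signal lies at least 3.5 SD above the mean of all wells on their plate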;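 further: 0% = DMSO-treated cells in low-serum medium and 100% = 10% serum control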
# T cell modulator = modulators of CD8 T cell-vesicle binding, primary screen, mouse 2C CD8+ T cells, flow cytometry; 330,000 tested, 0.068% active; AID 2052, 2009; 2C CD8+ T cell-vesicle binding; hits give low values; response (vesicle binding), % at 7 µM;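 active means response, share of CD8 T cells binding vesicles, and their 90th percentile fluorescence all below set limits, cut at about 80% in these data, passing the limit was not always enough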;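 further: values below 100% mean blocked vesicle binding to the CD8+ T cells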
#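 Test system: purified 2C TCR transgenic mouse naive CD8+ T cells. Probe or stimulus: QL9-peptide-loaded Drosophila micro-vesicles bearing Ld, ICAM-1 and B7-1. Incubation: binding step 1.5 h, 37 °C, antibody labelling 20 min, ice. Measured by: flow cytometry of vesicle-bound cells.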
# NTR1 agonist = agonists of human NTR1, primary screen, imaging, U2OS cells, beta-arrestin-GFP, high content; 330,000 tested, 0.17% active; Neurotensin receptor type 1 (Homo sapiens), P30989; AID 493036, 2011; activation, % at 20 µM; NTR1-U2OS beta-arrestin-GFP spot imaging, agonist mode;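 active means activation at or above 40% of the spot to cytoplasm intensity ratio, with at least 20 cells analyzed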;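 further: 0% = DMSO without peptide and 100% = 100 nM NTR1 peptide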
# Target sequence (P30989 whole entry, looked up): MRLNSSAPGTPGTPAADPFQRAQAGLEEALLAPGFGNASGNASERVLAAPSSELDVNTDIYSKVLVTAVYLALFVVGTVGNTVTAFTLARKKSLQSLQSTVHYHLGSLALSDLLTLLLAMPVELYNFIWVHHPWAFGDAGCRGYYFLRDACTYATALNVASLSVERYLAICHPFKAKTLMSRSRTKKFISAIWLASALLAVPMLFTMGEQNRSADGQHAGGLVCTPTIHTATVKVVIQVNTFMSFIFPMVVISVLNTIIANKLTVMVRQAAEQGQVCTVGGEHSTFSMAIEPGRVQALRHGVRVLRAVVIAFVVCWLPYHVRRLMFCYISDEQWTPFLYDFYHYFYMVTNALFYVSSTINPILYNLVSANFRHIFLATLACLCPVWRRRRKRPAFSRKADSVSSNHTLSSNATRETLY
# V-ATPase pHluor = regulators of yeast V-ATPase proton pumping, primary screen, pHLuorin cytosolic pH fluorescence; S. cerevisiae; response, % at 10 µM; 350,000 tested, 0.37% active; in the data active means response mostly above about 7.3%, no sharp cut-off; inactive means mostly below about 5.4%; further: actives read high
# MIN6 prolif-2 = inducers of beta-cell proliferation in MIN6, confirmation, MIN6 cells, mouse; ATPlite luminescence, 48 h; cells kept in 0.2% serum; scaled between 0.2% and 10% serum; AID 463095, 2010; 920 tested, under 10 active; proliferation increase, % at 50 µM; shares compounds with MIN6 prolif-1;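 active means proliferation increase above 40% at any of the four tested concentrations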
# Starred values were filed as active, the others as inactive; i = inactive; x = no result shown.
SMILES,Arrestin-AP2 inh,Xi reactivation,MIN6 prolif-1,T cell modulator,NTR1 agonist,V-ATPase pHluor,MIN6 prolif-2
COC(=O)C[C@@H]1CC[C@H]2[C@H](COc3ccc(NC(=O)c4ccc(F)c(F)c4)cc3C(=O)N2C)O1,x,0,x,x,x,x,x
NS(=O)(=O)c1ccc(NC(=S)NCc2ccccc2Cl)cc1,19,0,5.3*,422,-1,0,-6
C=CCNc1nc(N)c([N+](=O)[O-])c(NCc2ccccc2)n1,21,x,8.3*,299,1,0,2
CCOC(=O)c1cc[nH]c1CC(=O)NC,4,0,8.5*,230,0,-1,-2
Brc1cccc(-c2nnc(SCc3ccon3)n2-c2ccccc2)c1,3,0,12*,244,0,-3,-6
O=C(OCC(=O)N1CCCC1)c1cccs1,6,x,8.1*,160,-1,4,1
CCc1ccccc1N(C(=O)c1snc(C(N)=O)c1N)C(C(=O)NCC1CCCO1)c1ccc(N(C)C)cc1 (centres undefined),24,0,8.7*,x,3,0,-1
O=C(CN(c1ccccc1)S(=O)(=O)c1ccccc1[N+](=O)[O-])Nc1cccnc1,-16,0,5.5*,320,-1,1,0
O=C(Nc1c(Cl)cc(Cl)cc1C(=O)NCCN1CCOCC1)c1ccc(Cl)cc1Cl,11,x,8.7*,281,2,3,1
CC(C)CC#Cc1ccc2c(c1)O[C@H](CN(C)C(=O)c1ccncc1)[C@@H](C)CN([C@H](C)CO)S2(=O)=O,x,0,x,x,x,x,x
CCOc1cc(NC(=S)NCCCN2CCOCC2)c(OCC)cc1NC(=O)c1ccccc1,4,0,-2,353,0,2,x
Cc1nn(-c2ccccc2)c(Cl)c1/C=C1\SC(=S)N(C)C1=O,9,0,-4,255,6,-3,x
COC(=O)C[C@@H]1CC[C@@H]2[C@H](COC[C@H](O)CN2C(=O)Nc2ccccc2OC)O1,x,0,x,x,x,x,x
CCC(=O)N1C[C@@H](C)[C@H](OC)CN(C)C(=O)c2cc(NC(=O)NC(C)C)ccc2OC[C@H]1C,x,1,x,x,x,x,x
CCOC(=O)c1c(C)c2c(=O)[nH]cnc2n1-c1ccccc1,12,0,9.8*,418,1,-2,12
C/C=C/c1ccc([C@H]2[C@H](CO)N(C(=O)c3cnccn3)C23CN(C(=O)CC)C3)cc1,x,0,x,x,x,x,x
CCC(O)(C(=O)Nc1ccccc1C(F)(F)F)c1ccccc1OC (centres undefined),6,0,-3,89,-1,-5,x
CN(C)S(=O)(=O)c1cc([N+](=O)[O-])ccc1N1CCCCCC1,-8,x,12*,195,-2,1,-4
CCOc1ccc(-c2nnc3ccc(SCC(=O)N4CCCCC4)nn23)cc1,2,0,12*,287,0,-2,5
COC(=O)N[C@H](CC(C)=O)c1cccc(C(F)(F)F)c1,43,0,-1,307,-1,-1,x
C[C@H](NC(=O)C[C@H]1CC[C@H](NC(=O)c2cccnc2)[C@@H](CO)O1)c1ccccc1,x,0,x,x,x,x,x
COc1ccc2c3c([nH]c2c1)[C@H](CO)N(C(=O)C1CC1)CC31CN(C(=O)c2ccncc2)C1,x,0,x,x,x,x,x
